From ChEMBL document CHEMBL1130108, “Synthesis of nonhydrolyzable analogues of thiazole-4-carboxamide and benzamide adenine dinucleotide containing fluorine atom at the C2' of adenine nucleoside: induction of K562 differentiation and inosine monophosphate dehydrogenase inhibitory activity” (J Med Chem, 1997)
Several values for one entry are separate records, joined by “and”; a condition that tells them apart may be missing. Equal values may be shown once.

How the values were obtained:
K562 [1] = test: The concentration used to induce differentiation in K562 cells; type: functional, cell-based; conditions: Homo sapiens
In short: (§1)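 K562 erythroleukemia cells incubated with analogue; differentiation scored as fraction of benzidine-positive cells; percent benzidine-positive cells normalized by dividing by the analogue concentration applied.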

K562 [2] = test: Antiproliferative activity against K562 erythroid leukemic cells was determined.; type: functional, cell-based; conditions: Homo sapiens
[3] = biological target: Inosine-5'-monophosphate dehydrogenase 2 (Homo sapiens, UniProt P12268); test: The compound was assayed to determine the inhibitory activity against human Inosine-5'-monophosphate dehydrogenase 2
K562 [4] = test: The ability to induce differentiation in K562 cells was estimated by determining the fraction of benzidine positive cells converted following incubation with the compound.; type: functional, Homo sapiens; in short: as §1
[5] = Percentage of benzidine positive cells is divided by the concentration used.; type: functional; parameters: unit not given here; in short: as §1
K562 [6] = test: Antiproliferative activity against K562 erythroid leukemic cells was determined; NE=no effect; type: functional, cell-based, Homo sapiens
K562 [7] = test: The concentration used.; type: functional, cell-based; conditions: Homo sapiens; in short: as §1

Row | Compound | Concentration (K562 [1]) [µM] | IC50 (K562 [2]) [µM] | IC50 [3] [µM] | Positive cells (K562 [4]) [%] | Concentration [5] | IC50 (K562 [6]) | Concentration (K562 [7]) [µM]
1 | NC(=O)c1csc([C@@H]2O[C@H](COP(=O)(O)CP(=O)(O)OC[C@@H]3O[C@H](n4cnc5c(N)ncnc54)[C@@H](O)[C@H]3O)[C@@H](O)[C@H]2O)n1 | 14.3 | 18 | 0.11 | 35 | – | – | –
2 | NC(=O)c1csc([C@@H]2O[C@H](CO)[C@@H](O)[C@H]2O)n1 [TIAZOFURIN] | 15 | 3 | – | 80 | – | – | –
3 | NC(=O)c1cccc([C@@H]2O[C@H](COP(=O)(O)CP(=O)(O)OC[C@@H]3O[C@H](n4cnc5c(N)ncnc54)[C@H](F)[C@H]3O)[C@@H](O)[C@H]2O)c1 | 75 | – | 175 | 9 | 0.1 | Not Active | –
4 | NC(=O)c1cccc([C@@H]2O[C@H](COP(=O)(O)CP(=O)(O)OC[C@@H]3O[C@H](n4cnc5c(N)ncnc54)[C@@H](O)[C@H]3O)[C@@H](O)[C@H]2O)c1 | 15 | 68 | 0.8 | – | 0.6 and 0.8 | – | 60
5 | NC(=O)c1csc([C@@H]2O[C@H](COP(=O)(O)C(F)(F)P(=O)(O)OC[C@@H]3O[C@H](n4cnc5c(N)ncnc54)[C@H](F)[C@H]3O)[C@@H](O)[C@H]2O)n1 | 13 | 13 | 0.8 | 40 | 3.1 | – | –
6 | NC(=O)c1csc([C@H]2O[C@@H](COP(=O)(O)OP(=O)(O)OC[C@H]3O[C@@H](n4cnc5c(N)ncnc54)[C@H](O)[C@@H]3O)[C@H](O)[C@@H]2O)n1 | 15 | 3.7 | – | 70 | – | – | –
7 | NC(=O)c1csc([C@@H]2O[C@H](COP(=O)(O)CP(=O)(O)OC[C@@H]3O[C@H](n4cnc5c(N)ncnc54)[C@H](F)[C@H]3O)[C@@H](O)[C@H]2O)n1 | 14 | 70 | 6 | 9.5 | 0.7 | – | –
8 | NC(=O)c1csc([C@@H]2O[C@H](COP(=O)(O)C(F)(F)P(=O)(O)OC[C@@H]3O[C@H](n4cnc5c(N)ncnc54)[C@@H](O)[C@H]3O)[C@@H](O)[C@H]2O)n1 | 14 | 11 | 0.3 | 48 | 3.4 | – | –
9 | NC(=O)c1csc([C@@H]2O[C@H](COP(=O)(O)OP(=O)(O)OC[C@@H]3O[C@H](n4cnc5c(N)ncnc54)[C@@H](F)[C@H]3O)[C@@H](O)[C@H]2O)n1 | 13 | 3.8 | 2.6 | 56 | 10.4 | – | –
10 | NC(=O)c1csc([C@@H]2O[C@H](COP(=O)(O)OP(=O)(O)OC[C@@H]3O[C@H](n4cnc5c(N)ncnc54)[C@@H](O)[C@H]3F)[C@@H](O)[C@H]2O)n1 | 2.5 | 3.2 | 0.7 | 26 | 10.4 | – | –
